Source: ChEMBL document CHEMBL3045650, “Design, synthesis, and 3D-QSAR analysis of novel 1,3,4-oxadiazol-2(3H)-ones as protoporphyrinogen oxidase inhibitors” (J Agric Food Chem, 2010)

Tests used:
Amaranthus retroflexus = assay: Post-emergence herbicidal activity against Amaranthus retroflexus assessed as growth inhibition at emulsified concentrate of 150 g/ai ha after 15 days by greenhouse test; assay type: functional
Procedure, shortened: (§1)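 About 20 seeds sown 1–3 cm deep, grown at 15–30 °C and 50% RH. Dicot seedlings sprayed postemergence at the two-leaf stage with a 100 g/L emulsifiable concentrate (DMF/Tween-80) diluted in water, 150 g ai/ha. Untreated and solvent controls included. Visual rating at 15 days, three replicates.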

Eclipta prostrata = assay: Post-emergence herbicidal activity against Eclipta prostrata assessed as growth inhibition at emulsified concentrate of 150 g/ai ha after 15 days by greenhouse test; assay type: functional; procedure, shortened: as §1
Poa annua = assay: Post-emergence herbicidal activity against Poa annua assessed as growth inhibition at emulsified concentrate of 150 g/ai ha after 15 days by greenhouse test; assay type: functional
Procedure, shortened: (§2)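 About 20 seeds sown 1–3 cm deep, grown at 15–30 °C and 50% RH. Monocot seedlings sprayed postemergence at the one-leaf stage with a 100 g/L emulsifiable concentrate (DMF/Tween-80) diluted in water, 150 g ai/ha. Untreated and solvent controls included. Visual rating at 15 days, three replicates.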

Digitaria sanguinalis = assay: Post-emergence herbicidal activity against Digitaria sanguinalis (hairy crabgrass) assessed as growth inhibition at emulsified concentrate of 150 g/ai ha after 15 days by greenhouse test; assay type: functional; procedure, shortened: as §2
[1] = target: T1, Protoporphyrinogen oxidase (Homo sapiens, UniProt P50336); assay: Inhibition of Homo sapiens (human) recombinant protoporphyrinogen oxidase expressed in Escherichia coli JM109 assessed as oxidation of protoporphyrinogen IX substrate by fluorescence assay
T1 sequence (P50336 whole entry): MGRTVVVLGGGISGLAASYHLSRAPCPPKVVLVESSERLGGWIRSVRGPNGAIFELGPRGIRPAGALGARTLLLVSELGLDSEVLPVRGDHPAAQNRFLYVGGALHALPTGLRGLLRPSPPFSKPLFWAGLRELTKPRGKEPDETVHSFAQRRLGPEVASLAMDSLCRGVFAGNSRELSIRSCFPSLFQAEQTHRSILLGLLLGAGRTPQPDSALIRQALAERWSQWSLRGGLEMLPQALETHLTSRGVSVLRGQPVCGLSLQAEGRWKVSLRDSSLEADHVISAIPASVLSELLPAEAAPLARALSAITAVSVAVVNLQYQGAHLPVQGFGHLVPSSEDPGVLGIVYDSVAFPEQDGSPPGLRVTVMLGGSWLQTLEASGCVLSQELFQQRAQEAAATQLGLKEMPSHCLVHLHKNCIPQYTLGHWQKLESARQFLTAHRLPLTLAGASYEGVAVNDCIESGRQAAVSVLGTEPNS

Brassica juncea = assay: Post-emergence herbicidal activity against Brassica juncea assessed as growth inhibition at emulsified concentrate of 150 g/ai ha after 15 days by greenhouse test; assay type: functional; procedure, shortened: as §1
Echinochloa crus-galli = assay: Post-emergence herbicidal activity against Echinochloa crus-galli (barnyard grass) assessed as growth inhibition at emulsified concentrate of 150 g/ai ha after 15 days by greenhouse test; assay type: functional; procedure, shortened: as §2

Row | SMILES | inhibition (INH) (Amaranthus retroflexus) [%] | inhibition (INH) (Eclipta prostrata) [%] | inhibition (INH) (Poa annua) [%] | inhibition (INH) (Digitaria sanguinalis) [%] | Ki [1] [µM] | inhibition (INH) (Brassica juncea) [%] | inhibition (INH) (Echinochloa crus-galli) [%]
1 | CCOC(=O)Sc1nc2cc(-n3nc(C(C)(C)C)oc3=O)c(F)cc2s1 | 0 | 0 | 0 | 0 | 1.3 | 0 | 0
2 | COC(=O)CSc1nc2cc(-n3nc(C(C)(C)C)oc3=O)c(F)cc2s1 | 60 | 0 | 0 | 0 | 3.99 | 0 | 0
3 | CCOC(=O)C(C)(C)Sc1nc2cc(-n3nc(C(C)(C)C)oc3=O)c(F)cc2s1 | 60 | 70 | 0 | 0 | 1.54 | 50 | 0
4 | CCOC(=O)CCSc1nc2cc(-n3nc(C(C)(C)C)oc3=O)c(F)cc2s1 | 50 | 50 | 0 | 0 | 0.32 | 60 | 0
5 | CCOC(=O)Sc1nc2cc(-n3nc(C(C)(C)C)oc3=O)c(Cl)cc2s1 | 70 | 40 | 0 | 0 | 0.33 | 70 | 0
6 | CCOC(=O)CSc1nc2cc(-n3nc(C(C)(C)C)oc3=O)c(Cl)cc2s1 | 70 | 60 | 0 | 0 | 1.01 | 50 | 0
7 | CCOC(=O)C(C)(C)Sc1nc2cc(-n3nc(C(C)(C)C)oc3=O)c(Cl)cc2s1 | 50 | 50 | 0 | 0 | 1.35 | 60 | 0
8 | CCOC(=O)CCCSc1nc2cc(-n3nc(C(C)(C)C)oc3=O)c(Cl)cc2s1 | 50 | 0 | 0 | 0 | 2.02 | 0 | 0
9 | C#CCSc1nc2cc(-n3nc(C(C)(C)C)oc3=O)c(Cl)cc2s1 |  |  |  |  | 8.61 |  | 
10 | CCOC(=O)CSc1nc2cc(-n3nc(C(C)(C)C)oc3=O)c(Br)cc2s1 | 75 | 0 | 0 | 0 | 6.96 | 0 | 0
11 | CCOC(=O)C(C)Sc1nc2cc(-n3nc(C(C)(C)C)oc3=O)c(Br)cc2s1 (centres undefined) | 70 | 60 | 0 | 0 | 8.13 | 0 | 0
12 | CCOC(=O)CCSc1nc2cc(-n3nc(C(C)(C)C)oc3=O)c(Br)cc2s1 | 0 | 30 | 0 | 0 | 1.69 | 0 | 0
13 | CCOC(=O)CCCSc1nc2cc(-n3nc(C(C)(C)C)oc3=O)c(Br)cc2s1 |  |  |  |  | 5.83 |  | 
14 | C#CCSc1nc2cc(-n3nc(C(C)(C)C)oc3=O)c(Br)cc2s1 | 40 | 40 | 0 | 0 | 11.1 | 40 | 0
15 | CC(C)(C)c1nn(-c2cc3nc(SCC=C(Cl)Cl)sc3cc2Br)c(=O)o1 |  |  |  |  | 18.6 |  | 
16 | CCCOC(=O)CSc1nc2cc(-n3nc(C(C)(C)C)oc3=O)c(Br)cc2s1 | 50 | 30 | 0 | 0 | 3.1 | 0 | 0
17 | CC(C)OC(=O)CSc1nc2cc(-n3nc(C(C)(C)C)oc3=O)c(Br)cc2s1 | 75 | 0 | 0 | 0 | 5.97 | 0 | 0
18 | COC(=O)/C=C/CSc1nc2cc(-n3nc(C(C)(C)C)oc3=O)c(F)cc2s1 | 40 | 50 | 0 | 0 | 7.48 | 40 | 0
19 | CC(C)(C)c1nn(-c2cc3nc(SCC=C(Cl)Cl)sc3cc2F)c(=O)o1 | 60 | 60 | 50 | 40 | 10.9 | 70 | 50
20 | CCCOC(=O)CSc1nc2cc(-n3nc(C(C)(C)C)oc3=O)c(Cl)cc2s1 | 70 | 0 | 0 | 0 | 0.98 | 0 | 0
21 | CC(C)OC(=O)CSc1nc2cc(-n3nc(C(C)(C)C)oc3=O)c(Cl)cc2s1 | 50 | 0 | 0 | 0 | 2.17 | 0 | 0
22 | C=CCSc1nc2cc(-n3nc(C(C)(C)C)oc3=O)c(Cl)cc2s1 | 70 | 60 | 0 | 0 | 3.11 | 70 | 0
23 | COC(=O)CSc1nc2cc(-n3nc(C(C)(C)C)oc3=O)c(Cl)cc2s1 | 70 | 50 | 0 | 0 | 1.07 | 0 | 0
24 | CC(C)(C)OC(=O)CSc1nc2cc(-n3nc(C(C)(C)C)oc3=O)c(Cl)cc2s1 | 40 | 30 | 0 | 0 | 0.84 | 50 | 0
25 | CC(C)(C)OC(=O)CSc1nc2cc(-n3nc(C(C)(C)C)oc3=O)c(F)cc2s1 | 0 | 0 | 0 | 0 | 1.59 | 0 | 0
26 | CC(C)(C)c1nn(-c2cc3nc(SCC=C(Cl)Cl)sc3cc2Cl)c(=O)o1 | 70 | 40 | 0 | 0 | 10.2 | 70 | 0
27 | C=CCSc1nc2cc(-n3nc(C(C)(C)C)oc3=O)c(F)cc2s1 | 60 | 40 | 0 | 0 | 15.9 | 60 | 0
28 | COC(=O)Sc1nc2cc(-n3nc(C(C)(C)C)oc3=O)c(F)cc2s1 | 40 | 0 | 0 | 0 | 0.72 | 0 | 0
29 | Cc1nn(-c2cc(NS(C)(=O)=O)c(Cl)cc2Cl)c(=O)n1C(F)F [SULFENTRAZONE] | 100 | 100 |  | 70 | 0.72 | 100 | 75
